Assay outcomes: PubChem BioAssay, several laboratories
This is a sample that favours compounds with a hit; in the whole collection about 0.7% have one here.
Rce1 inhib = inhibitors of yeast Ras-converting enzyme. Q03530. 0.27% of 290,000 active. calls only. yeast membranes, quenched prenylated peptide cleavage fluorescence;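 active = fall in fluorescence gain of 50% or more versus controls, with final raw signal at or below 3038400; inconclusive = same 50% fall but final raw signal above 3038400; inactive = fall in fluorescence gain under 50%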
STK33 inh = human STK33 kinase inhibition; inhibition, % at 10 µM; AID 2661; purified STK33, MBP phosphorylation, ADP-Glo luminescence; 0.073% of 320,000 active;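 active = inhibition at or above 25%, using the most active replicate where run in duplicate; inactive = inhibition below 25%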
GSK3beta inhib = blocks human GSK3beta kinase activity; P49841; GST-GSK3beta kinase, ADP-Glo luminescence, 60 min; active compounds read low; activity score (negative = inhibition), % at 10 µM; 0.038% of 300,000 active; AID 2097;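 active = more than half of replicate wells score below -50%, meaning over 50% inhibition versus plate controls; inconclusive = some replicates but at most half score below -50%; inactive = no replicate scores below -50%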
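Test system – GST-tagged human GSK3beta kinase, cell-free · Incubation – 60 min enzyme reaction, room temperature · Signal – ADP-Glo luminescence · Also added – peptide substrate and ATP at 25 µM · Controls – DMSO neutral wells and GW8510 at 20 µM as positive · Buffer or medium – Tris/MgCl2 kinase buffer · Measure – Luminescence-derived activity versus plate DMSO and GW8510 wells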
GSK3 alpha inh = human GSK-3 alpha kinase inhibition; AID 2650; ADP-Glo luminescence, 60 min; 0.1% of 320,000 active; inhibition, % at 10 µM; P49840;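 active = more than half of replicates show inhibition above 20%; inconclusive = some but at most half of replicates above 20% inhibition; inactive = no replicate shows inhibition above 20%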;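 note: GST-tagged GSK-3 alpha with peptide substrate and 25 µM ATP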
Target sequence (P49840 whole entry, looked up): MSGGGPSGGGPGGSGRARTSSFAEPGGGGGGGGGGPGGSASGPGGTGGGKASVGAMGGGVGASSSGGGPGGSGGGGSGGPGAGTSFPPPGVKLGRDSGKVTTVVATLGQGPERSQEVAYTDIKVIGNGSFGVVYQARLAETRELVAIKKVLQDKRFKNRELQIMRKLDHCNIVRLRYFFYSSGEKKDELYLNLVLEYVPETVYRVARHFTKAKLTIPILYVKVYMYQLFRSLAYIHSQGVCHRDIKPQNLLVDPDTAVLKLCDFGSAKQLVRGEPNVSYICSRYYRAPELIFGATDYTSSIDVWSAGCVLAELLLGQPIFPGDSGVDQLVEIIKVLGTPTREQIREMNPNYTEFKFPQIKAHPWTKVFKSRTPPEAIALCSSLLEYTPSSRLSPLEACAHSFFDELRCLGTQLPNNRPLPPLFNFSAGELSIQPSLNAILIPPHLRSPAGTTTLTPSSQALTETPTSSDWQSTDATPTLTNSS
HSV replic up = increases HSV replication in cells; HSV replication augmentation in cells, fold increase; maximum fold increase; 0.005% of 220,000 active; in the data active = maximum fold increase above about 1.5; inconclusive = no clear call, values can overlap the other calls; tested in PC3 cells
Lipid droplet = hepatic lipid droplet formation modulation; 0.4% of 240,000 active; AML12 mouse hepatocytes, oleate lipid droplets, BODIPY imaging; inhibition, % at 6.5 µM;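 active = lipid droplet intensity inhibited by at least 50%, with more than 500 cells counted; inconclusive = wells with under 300 cells, treated as cytotoxic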
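Assay system: AML12 hepatocytes (mouse) / Also added: 100 µM oleic acid challenge / Times: overnight treatment with compound plus oleate / Detection: high-content imaging of BODIPY-stained droplets and DAPI nuclei / Evaluation: % inhibition of lipid droplet signal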
Hep lipid conf = hepatic lipid droplet formation inhibition, confirmed. shares compounds with Lipid droplet. AML12 mouse hepatocytes, BODIPY lipid droplet imaging; droplets induced with 100 µM oleic acid. inhibition, % at 5.2 µM. 65% of 870 active. AID 463183;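 active = inhibition of lipid droplet metric at least 50%, with more than 300 cells in each of four replicates; inconclusive = wells under 300 cells, flagged as toxic or low count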
AML12 cytotox = counter-screen for cytotoxicity in AML12 mouse hepatocytes. shares compounds with Lipid droplet. DAPI nuclear morphology cytotoxicity imaging; active compounds read high; cells fed 100 µM oleate overnight. z-score at 5 µM. 3% of 870 active. AID 463200; in the data active = z-score above about 6.3;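 note: compound exposure lasted overnight at 37 °C before fixation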
AML12 tox ATP = AML12 hepatocyte cytotoxicity, confirmed; cytotoxicity, % at 50 µM; AML12 mouse hepatocyte viability, ATP luminescence; cells loaded with 100 µM oleic acid; 530 tested, under 10 active; shares compounds with Lipid droplet; AID 463219;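 active = cytotoxicity above 50% in each of four replicates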;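 note: compound exposure lasted overnight at 37 °C before the ATP read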
A number is an active result; – = inactive; ? = inconclusive; · = no result given; + = active, no number.

SMILES	Rce1 inhib	STK33 inh	GSK3beta inhib	GSK3 alpha inh	HSV replic up	Lipid droplet	Hep lipid conf	AML12 cytotox	AML12 tox ATP
CN(C)CCNc1ncnc2ccccc12	–	–	–	·	–	–	·	·	·
Nc1nc(-c2cc(O)ccc2[N+](=O)[O-])cc(-c2ccccc2)c1[N+](=O)[O-]	–	28.1	–	–	·	–	·	·	·
O=C(Nc1cccc(Cn2cccn2)c1)c1cc2c(s1)CCCC2	–	–	–	–	–	55.2	–	–	–
CCc1ccc(NC(=O)CSc2nc3nc(C)cc(C)n3n2)cc1	–	–	–	–	·	–	·	·	·
CCOc1ccc(CCNC(=O)CCC(=O)c2cccs2)cc1OCC	·	–	·	–	·	·	·	·	·
Cc1cccc(C(C)C)c1NC(=O)Cc1ccc(S(=O)(=O)N2CCOCC2)s1	–	–	–	–	·	·	·	·	·
COc1ccc(C(=O)CSc2nnc(CC(=O)Nc3ccccc3OC)n2C)cc1	–	–	–	–	–	59	–	–	–
CC(C)c1nc2cc(C(=O)N(C)Cc3ccc(F)cc3)ccc2o1	·	–	–	–	·	–	·	·	·
N#CC1(NC(=O)CSc2nnc(-c3ccccc3F)o2)CCCCC1	–	–	–	–	·	·	·	·	·
COc1ccc(C(=O)COC(=O)CN2C(=O)c3ccccc3C2=O)c(OC)c1	–	–	–	–	·	–	·	·	·
CCOc1ccccc1NC(=O)C(c1ccccc1)N1CCN(C(=O)c2ccco2)CC1 (stereo unspecified)	·	–	·	–	·	·	·	·	·
O=C(Nc1ccccc1-c1nc2ccccc2[nH]1)c1ccc(S(=O)(=O)N2CCCCC2)cc1	–	·	–	·	–	·	·	·	·
CCOC(=O)Cc1nnc(NC(=O)COc2ccc(OC)cc2)s1	–	–	–	–	–	–	·	·	·
O=C(Nc1ccc(Cl)cc1C(F)(F)F)c1ccccc1	–	–	–	–	–	–	·	·	·
C=C1/C=C(\C)[C@](C)(O)C[C@H](O)CC(=O)[C@H](O)[C@@H](O)[C@H](C)C[C@H](C)OC(=O)/C(C)=C/CC/C=C/[C@@H]2O[C@H]2C[C@H](C)C1	·	–	·	–	·	·	·	·	·
N#Cc1nc(-c2ccco2)oc1N1CCCC1	–	–	–	–	–	–	·	·	·
COc1cccc(-c2nc(NCc3ccccc3)c3ccccc3n2)c1O	–	–	–	–	·	69	55	–	–
CC/C(=N/Nc1ccccc1Cl)c1cnnc(-c2ccccc2)n1	–	–	–	–	–	56	75	–	–
CCN1CCN(c2nc(-c3ccccc3Cl)nc3ccccc23)CC1	–	–	–	–	·	–	·	·	·
Cc1nnc(SCC(=O)Nc2cc(-c3cc(C)c(C)cc3C)nn2-c2ccccc2)s1	–	–	–	–	–	78	89	–	–
CCc1ccc(NC(=O)C(C)OC(=O)c2ccc(N3CCCC3)c([N+](=O)[O-])c2)cc1 (stereo unspecified)	–	–	–	–	–	92	107	–	·
CCC(C)(C)NC(=O)C(c1sccc1C)N(Cc1ccco1)C(=O)c1csnn1 (stereo unspecified)	–	–	–	–	·	58	70	–	–
CCC(Sc1ccc2nnc(-c3ccc(OC)c(OC)c3)n2n1)C(=O)O (stereo unspecified)	–	38.1	–	–	–	–	·	·	·
CCOc1ccc(CCNC(=O)CSc2cc(=O)n(C)c3cc(Cl)ccc23)cc1OCC	–	–	–	–	–	78	78	–	–
COc1ccc(CCNC(=O)CSc2nc3[nH]ncc3c(=O)n2-c2ccc(Cl)cc2Cl)cc1OC	–	–	–	–	–	–	·	·	·
SMILES	Rce1 inhib	STK33 inh	GSK3beta inhib	GSK3 alpha inh	HSV replic up	Lipid droplet	Hep lipid conf	AML12 cytotox	AML12 tox ATP
COc1ccc(-c2nc(NC(=O)Cn3ccc(C(F)(F)F)n3)sc2C)cc1	–	–	–	–	–	68	104	–	–
CCOc1ccccc1NC(=O)N1CCCC1C(=O)Nc1ccc(-n2cnnn2)c(C)c1 (stereo unspecified)	–	–	–	–	–	74	97	–	–
CN1CCN(c2nc(-c3ccccc3Cl)nc3ccccc23)CC1	–	–	–	–	·	–	·	·	·
CC(=O)Nc1ccc(NC(=O)c2ccccc2CCc2ccccc2)cc1	·	–	·	–	–	–	·	·	·
CCOC(=O)c1cc(-c2ccc(F)cc2)n(CC(=O)NC(C)CC)c1C (stereo unspecified)	–	–	–	·	–	70	66	–	–
CCN1CCN(c2c(/C=C3\SC(=S)N(Cc4ccco4)C3=O)c(C)c(C#N)c(=O)n2C)CC1	·	–	–	–	?	64.9	–	–	·
C=CCNC(=S)Nc1cc(S(=O)(=O)N2CCOCC2)ccc1-n1cncn1	–	–	–	–	–	119	–	–	·
Cc1nc(N2CCOCC2)c2cc(-c3ccccc3)sc2n1	+	–	–	–	–	·	·	·	·
CN(C1=C(N2CCCCC2)C(=O)c2ccccc2C1=O)c1ccccc1	–	–	–	–	–	78.7	113.5	–	–
OCCN1CCN(c2nc(-c3ccccc3O)nc3ccccc23)CC1	–	39.9	–	–	·	–	·	·	·
O=c1c(Cl)c(NCc2ccccc2)cnn1C12CC3CC(CC(C3)C1)C2	–	–	–	–	–	–	·	·	·
Cc1[nH]c2ccccc2c1/C=N/Nc1nc(Nc2ccc(F)cc2)nc(N2CCOCC2)n1	–	–	–	–	–	61	?	108	·
CCOc1ccc(CCNC(=O)CSc2cc(=O)n(CC)c3ccccc23)cc1OCC	–	–	–	–	–	93	105	–	–
Cc1ccc(NC(=O)CN(C)CC(=O)Nc2ccc(N3CCOCC3)cc2)c(C)c1	–	–	–	–	–	53	84	–	·
CCOc1ccc(CCNC(=O)c2cc3sccc3n2CC)cc1OCC	–	–	–	–	–	92	108	–	–
COC(=O)c1ccc(N2CCOCC2)c(NC(=O)Nc2cccc(OC)c2)c1	–	–	–	–	–	–	·	·	·
CCNC(=S)N1CCc2cc(OC)c(OC)cc2C1COc1ccc(F)cc1 (stereo unspecified)	–	–	–	–	–	60	97	–	–
COc1nccnc1NS(=O)(=O)c1ccc(NCc2cc(Br)ccc2O)cc1	–	–	–	–	·	64	–	–	·
CCCCc1cc(=O)oc2cc(OCC(=O)N3CCOCC3)ccc12	+	–	–	–	·	–	·	·	·
O=C(NCCc1cccnc1)c1cc(COc2ccc(F)cc2F)on1	–	–	–	–	·	95	–	–	·
